# Calls of active or inactive are those of the source. No cut-off for these calls is given here.
# Key:
# [1] = target: T1, Metabotropic glutamate receptor 5 (Homo sapiens, UniProt P41594); assay: Displacement of [3H]M-MPEP from mGluR5 (unknown origin) measured after 60 mins
# Outline: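 The [³H]M-MPEP competition used rat cortical membranes or human mGlu5a A18 cell membranes in Tris pH 7.6 buffer with MgCl₂ and CaCl₂, 60 min at 25°C. Curves were generally 7 concentrations in duplicate or triplicate. IC50 was converted to Ki by Cheng–Prusoff, with Kd from a Scatchard plot. Non-specific binding was defined with M-MPEP.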
# Target sequence in this assay (P41594 whole entry): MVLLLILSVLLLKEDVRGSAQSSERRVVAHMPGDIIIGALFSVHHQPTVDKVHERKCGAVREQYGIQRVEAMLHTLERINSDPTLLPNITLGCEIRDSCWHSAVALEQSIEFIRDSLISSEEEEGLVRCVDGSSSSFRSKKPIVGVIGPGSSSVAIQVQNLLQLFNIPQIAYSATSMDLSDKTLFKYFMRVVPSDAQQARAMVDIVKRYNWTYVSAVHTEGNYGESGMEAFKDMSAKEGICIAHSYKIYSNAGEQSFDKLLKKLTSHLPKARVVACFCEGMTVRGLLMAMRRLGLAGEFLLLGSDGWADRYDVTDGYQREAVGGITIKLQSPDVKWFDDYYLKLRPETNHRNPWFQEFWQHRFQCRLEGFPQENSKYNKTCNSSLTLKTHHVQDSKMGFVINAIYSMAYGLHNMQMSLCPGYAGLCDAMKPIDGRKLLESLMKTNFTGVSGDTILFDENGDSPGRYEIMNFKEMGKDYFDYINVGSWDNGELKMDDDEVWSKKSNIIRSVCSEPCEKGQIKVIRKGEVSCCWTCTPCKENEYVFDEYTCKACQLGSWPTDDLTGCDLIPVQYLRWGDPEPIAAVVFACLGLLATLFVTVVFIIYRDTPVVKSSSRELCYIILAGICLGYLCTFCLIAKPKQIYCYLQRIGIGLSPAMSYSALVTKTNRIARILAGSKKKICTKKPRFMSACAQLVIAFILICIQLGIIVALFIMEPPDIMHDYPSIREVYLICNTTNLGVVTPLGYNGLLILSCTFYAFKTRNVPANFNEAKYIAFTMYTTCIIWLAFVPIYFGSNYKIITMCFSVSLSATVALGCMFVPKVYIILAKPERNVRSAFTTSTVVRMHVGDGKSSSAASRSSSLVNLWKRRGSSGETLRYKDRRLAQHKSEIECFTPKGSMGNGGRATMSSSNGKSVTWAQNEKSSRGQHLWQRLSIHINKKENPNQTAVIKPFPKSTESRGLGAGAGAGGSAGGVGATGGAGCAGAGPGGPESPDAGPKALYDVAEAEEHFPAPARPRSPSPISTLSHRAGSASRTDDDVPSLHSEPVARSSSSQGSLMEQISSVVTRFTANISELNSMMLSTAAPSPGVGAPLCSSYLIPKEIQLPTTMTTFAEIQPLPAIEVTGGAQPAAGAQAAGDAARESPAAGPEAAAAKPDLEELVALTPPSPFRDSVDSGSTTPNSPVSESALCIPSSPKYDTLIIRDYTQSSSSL
# [2] = target: T1, Metabotropic glutamate receptor 5; assay: Displacement of [3H]M-MPEP from mGluR5 (unknown origin) at 1 uM measured after 60 mins relative to control
# Outline: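 Rat cerebrocortical membranes or membranes from A18 cells expressing human mGlu5a, incubated with [³H]M-MPEP and test compound at 1 µM in 50 mM Tris pH 7.6 with 2 mM MgCl₂ and 2 mM CaCl₂, 60 min at 25°C. Non-specific binding was taken with […]. Result is % displacement, run in duplicate or triplicate.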
# Target sequence in this assay (P41594 21-1212 limits assumed): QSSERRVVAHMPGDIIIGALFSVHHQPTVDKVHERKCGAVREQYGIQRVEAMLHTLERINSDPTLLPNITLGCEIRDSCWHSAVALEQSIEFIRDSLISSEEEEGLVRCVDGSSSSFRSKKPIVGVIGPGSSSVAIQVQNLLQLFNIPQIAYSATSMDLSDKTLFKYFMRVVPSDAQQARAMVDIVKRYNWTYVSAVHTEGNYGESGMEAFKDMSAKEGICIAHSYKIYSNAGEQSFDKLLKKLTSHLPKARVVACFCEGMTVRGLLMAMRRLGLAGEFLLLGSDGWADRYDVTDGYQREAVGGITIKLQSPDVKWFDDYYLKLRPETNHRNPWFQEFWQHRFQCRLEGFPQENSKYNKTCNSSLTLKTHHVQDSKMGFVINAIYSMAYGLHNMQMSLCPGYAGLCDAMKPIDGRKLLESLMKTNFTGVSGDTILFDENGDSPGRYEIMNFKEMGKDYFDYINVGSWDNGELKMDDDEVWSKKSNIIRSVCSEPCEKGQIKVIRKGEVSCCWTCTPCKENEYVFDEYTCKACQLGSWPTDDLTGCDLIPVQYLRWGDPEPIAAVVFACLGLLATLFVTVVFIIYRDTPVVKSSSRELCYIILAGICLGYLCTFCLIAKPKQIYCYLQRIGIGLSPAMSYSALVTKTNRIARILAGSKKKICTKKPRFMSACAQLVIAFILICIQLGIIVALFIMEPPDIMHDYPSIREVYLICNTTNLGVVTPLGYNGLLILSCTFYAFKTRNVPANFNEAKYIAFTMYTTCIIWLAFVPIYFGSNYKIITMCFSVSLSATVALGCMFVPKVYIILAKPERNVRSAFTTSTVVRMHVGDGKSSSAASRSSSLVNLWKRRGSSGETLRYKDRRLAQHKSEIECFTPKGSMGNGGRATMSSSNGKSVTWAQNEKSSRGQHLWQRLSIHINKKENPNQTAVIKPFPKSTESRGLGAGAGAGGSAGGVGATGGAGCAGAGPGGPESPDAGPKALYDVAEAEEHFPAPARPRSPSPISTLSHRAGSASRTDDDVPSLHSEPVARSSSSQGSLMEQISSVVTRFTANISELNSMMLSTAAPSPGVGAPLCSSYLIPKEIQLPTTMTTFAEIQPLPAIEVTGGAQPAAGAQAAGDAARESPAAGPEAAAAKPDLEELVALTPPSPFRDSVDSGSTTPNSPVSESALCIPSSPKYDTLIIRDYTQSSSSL
# [3] = target: Metabotropic glutamate receptor 1 (Homo sapiens) (UniProt Q13255); assay: Activity at mGluR1 (unknown origin)
# Chain of Metabotropic glutamate receptor 1 (Homo sapiens) (Q13255 19-1194 limits assumed): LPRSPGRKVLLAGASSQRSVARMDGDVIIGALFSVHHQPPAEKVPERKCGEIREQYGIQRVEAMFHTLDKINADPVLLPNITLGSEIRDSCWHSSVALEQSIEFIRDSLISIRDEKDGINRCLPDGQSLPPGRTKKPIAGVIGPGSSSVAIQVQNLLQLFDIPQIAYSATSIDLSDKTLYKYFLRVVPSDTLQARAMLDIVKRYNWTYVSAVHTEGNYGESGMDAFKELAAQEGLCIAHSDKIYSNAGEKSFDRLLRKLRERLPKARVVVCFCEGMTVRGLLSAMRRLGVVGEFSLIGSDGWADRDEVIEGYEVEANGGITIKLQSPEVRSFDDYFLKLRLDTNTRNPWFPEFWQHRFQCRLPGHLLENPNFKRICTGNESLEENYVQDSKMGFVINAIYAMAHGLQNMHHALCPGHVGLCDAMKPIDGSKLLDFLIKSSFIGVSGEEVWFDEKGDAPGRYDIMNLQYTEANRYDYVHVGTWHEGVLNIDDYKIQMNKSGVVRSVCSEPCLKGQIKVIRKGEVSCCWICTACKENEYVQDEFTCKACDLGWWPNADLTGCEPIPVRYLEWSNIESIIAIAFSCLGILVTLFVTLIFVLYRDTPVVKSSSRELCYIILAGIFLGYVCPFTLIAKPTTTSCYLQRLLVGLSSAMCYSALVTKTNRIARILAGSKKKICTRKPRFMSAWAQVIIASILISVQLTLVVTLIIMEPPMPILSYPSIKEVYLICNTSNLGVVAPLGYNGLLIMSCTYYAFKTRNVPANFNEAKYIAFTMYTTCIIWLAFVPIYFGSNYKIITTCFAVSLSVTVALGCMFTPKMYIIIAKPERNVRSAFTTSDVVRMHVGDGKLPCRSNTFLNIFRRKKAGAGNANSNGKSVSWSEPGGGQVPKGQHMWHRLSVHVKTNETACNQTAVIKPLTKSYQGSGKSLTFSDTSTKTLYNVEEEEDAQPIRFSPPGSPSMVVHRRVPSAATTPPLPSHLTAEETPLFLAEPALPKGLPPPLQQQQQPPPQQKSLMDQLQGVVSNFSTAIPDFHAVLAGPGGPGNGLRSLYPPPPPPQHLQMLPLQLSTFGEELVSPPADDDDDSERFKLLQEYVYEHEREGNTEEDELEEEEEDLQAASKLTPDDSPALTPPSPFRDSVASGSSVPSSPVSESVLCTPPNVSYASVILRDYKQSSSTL
# [4] = Drug level in blood of rat at 10 mg/kg, ip at 40 mins post dose; assay type: ADME, organism-based; conditions: read-out: Drug uptake
# [5] = Aqueous solubility of the compound in water; assay type: physicochemical
# Rattus norvegicus = assay: Anxiolytic activity in ip dosed rat assessed as increase in water drinking time during punished period by Vogel punished drinking conflict test; assay type: functional; conditions: read-out: MED
# Outline: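 Rats were water-deprived 48 h. On test day, compound was given i.p. in 5% Tween/distilled water at 1, 3 or 10 mg/kg, n=8 per dose. A 30-s unpunished drinking period followed. Comparison to vehicle was by ANOVA with Duncan post-hoc, giving MED.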
SMILES,inhibition [2],further results
CC1CCN(c2c(S(=O)(=O)c3ccccc3)cnc3ccccc23)CC1,89.2%,Ki [1]: 108 nM
Cc1ccc(S(=O)(=O)c2cnc3ccccc3c2N2CCOCC2)cc1C,,Activity [3]: inactive
N#Cc1cc(F)cc(S(=O)(=O)c2cnc3cc(Cl)ccc3c2N2CCC(CO)CC2)c1,,concentration at 40 min [4]: 608 ng/mL; solubility [5]: 15 to 45 µM; minimal effective dose (Rattus norvegicus): > 10 mg/kg; Ki [1]: 24.1 nM
O=S(=O)(c1ccccc1)c1cnc2ccccc2c1N1CCCCC1,71.4%,Ki [1]: 307 nM
O=S(=O)(c1ccccc1)c1cnc2ccccc2c1N1CCCCCC1,79.9%,Ki [1]: 310 nM
O=S(=O)(c1cccc(Cl)c1)c1cnc2cc(Cl)ccc2c1N1CCC(CO)CC1,,concentration at 40 min [4]: 193 ng/mL; solubility [5]: 15 to 45 µM; minimal effective dose (Rattus norvegicus): 10 mg/kg; Ki [1]: 30.9 nM
Cc1ccc2ncc(S(=O)(=O)c3cccc(F)c3)c(N3CCC(C)CC3)c2c1,94%,solubility [5]: < 3 µM
CC1CCN(c2c(S(=O)(=O)c3ccc(Cl)c(Cl)c3)cnc3ccc(F)cc23)CC1,91%,concentration at 40 min [4]: 46 ng/mL; solubility [5]: < 3 µM; minimal effective dose (Rattus norvegicus): 30 mg/kg; Ki [1]: 55.6 nM
CC1CCN(c2c(S(=O)(=O)c3ccc(F)c(F)c3)cnc3ccc(Cl)cc23)CC1,72%,
Cc1ccc2ncc(S(=O)(=O)c3ccc(C)c(F)c3)c(N3CCC(C)CC3)c2c1,91%,
Cc1ccc(S(=O)(=O)c2cnc3ccc(Cl)cc3c2N2CCC(C)CC2)cc1C,84%,
Cc1ccc2ncc(S(=O)(=O)c3cccc(C#N)c3)c(N3CCC(C)CC3)c2c1,52%,
COCC1CCN(c2c(S(=O)(=O)c3cccc(F)c3)cnc3cc(F)ccc23)CC1,70.5%,
COc1ccc(S(=O)(=O)c2cnc3ccc(F)cc3c2N2CCC(C)CC2)cc1,85%,
CC1CCN(c2c(S(=O)(=O)c3ccc(Cl)cc3)cnc3cc(F)ccc23)CC1,90%,
N#Cc1cccc(S(=O)(=O)c2cnc3cc(F)ccc3c2N2CCOCC2)c1,71 to 71.4%,
Cc1ccc2ncc(S(=O)(=O)c3ccc(C)c(C)c3)c(N3CCC(C)CC3)c2c1,90%,
CC1CCN(c2c(S(=O)(=O)c3cc(Cl)cc(Cl)c3)cnc3ccc(F)cc23)CC1,69%,
COc1ccc(S(=O)(=O)c2cnc3ccc(Cl)cc3c2N2CCC(C)CC2)cc1OC,61%,
CC1CCN(c2c(S(=O)(=O)c3cccc(C#N)c3)cnc3cc(Cl)ccc23)CC1,94%,
O=S(=O)(c1ccccc1)c1cnc2c(F)cccc2c1N1CCOCC1,4%,
CC1CCN(c2c(S(=O)(=O)c3ccccc3)cnc3ccc(F)cc23)CC1,40%,

SMILES,inhibition [2],further results
Cc1ccc2ncc(S(=O)(=O)c3ccccc3)c(N3CCC(C)CC3)c2c1,67%,
CC1CCN(c2c(S(=O)(=O)c3ccc(Cl)cc3)cnc3ccc(Cl)cc23)CC1,92%,Ki [1]: 435 nM
CC1CCN(c2c(S(=O)(=O)c3ccc(Cl)c(Cl)c3)cnc3ccc(Cl)cc23)CC1,86%,concentration at 40 min [4]: 55 ng/mL; solubility [5]: < 3 µM; minimal effective dose (Rattus norvegicus): > 30 mg/kg; Ki [1]: 103 nM
CC1CCN(c2c(S(=O)(=O)c3ccc(F)c(F)c3)cnc3cc(Cl)ccc23)CC1,90%,
Cc1ccc(S(=O)(=O)c2cnc3c(F)cccc3c2N2CCC(C)CC2)cc1F,93%,
Cc1ccc(S(=O)(=O)c2cnc3ccccc3c2NCc2ccccc2)cc1,73.5%,Ki [1]: 198 nM
Cc1ccc2ncc(S(=O)(=O)c3ccc(Cl)cc3)c(N3CCC(C)CC3)c2c1,79%,
COc1ccc2ncc(S(=O)(=O)c3ccc(OC)c(Cl)c3)c(N3CCC(C)CC3)c2c1,21%,
Cc1ccc2ncc(S(=O)(=O)c3cc(Cl)cc(Cl)c3)c(N3CCC(C)CC3)c2c1,75%,
Cc1ccc(S(=O)(=O)c2cnc3cc(F)ccc3c2N2CCC(C)CC2)cc1F,89%,
CC1CCN(c2c(S(=O)(=O)c3ccc(F)cc3)cnc3ccc(Cl)cc23)CC1,89%,
O=S(=O)(c1ccc(F)cc1)c1cnc2c(F)cccc2c1N1CCOCC1,34%,
CC1CCN(c2c(S(=O)(=O)c3ccc(F)cc3)cnc3ccc(F)cc23)CC1,87%,
CC1CCN(c2c(S(=O)(=O)c3ccc(Cl)c(Cl)c3)cnc3c(F)cccc23)CC1,95%,
COc1ccc(S(=O)(=O)c2cnc3ccc(OC)cc3c2N2CCC(C)CC2)cc1,41%,
COCC1CCN(c2c(S(=O)(=O)c3cccc(C#N)c3)cnc3cc(F)ccc23)CC1,91%,
COc1cccc(S(=O)(=O)c2cnc3ccc(OC)cc3c2N2CCC(C)CC2)c1,0%,
CCN(CC)c1c(S(=O)(=O)c2ccc(C)cc2)cnc2ccccc12,78.3%,Ki [1]: 201 nM
CC1CCN(c2c(S(=O)(=O)c3ccc(F)c(Cl)c3)cnc3c(F)cccc23)CC1,95%,
CC1CCN(c2c(S(=O)(=O)c3ccc(F)c(F)c3)cnc3cc(F)ccc23)CC1,94%,
O=S(=O)(c1cccc(F)c1)c1cnc2cc(Cl)ccc2c1N1CCC(CO)CC1,71%,

# Further lines, with some results ahead:
inhibition [2],SMILES,further results
94%,CC1CCN(c2c(S(=O)(=O)c3cc(F)cc(F)c3)cnc3cc(Cl)ccc23)CC1,Ki [1]: 68.2 nM
83%,O=S(=O)(c1ccc(F)c(Cl)c1)c1cnc2cc(Cl)ccc2c1N1CCOCC1,
9%,COc1ccc2ncc(S(=O)(=O)c3ccc(OC)c(Cl)c3)c(N3CCOCC3)c2c1,
7%,COc1ccc2ncc(S(=O)(=O)c3ccc(F)cc3)c(N3CCOCC3)c2c1,
5%,COc1ccc(S(=O)(=O)c2cnc3cc(F)ccc3c2N2CCOCC2)cc1OC,
93%,COc1ccc2ncc(S(=O)(=O)c3ccc(Cl)cc3)c(N3CCOCC3)c2c1,
3%,O=S(=O)(c1cc(F)cc(F)c1)c1cnc2ccc(F)cc2c1N1CCOCC1,
10%,Cc1ccc2ncc(S(=O)(=O)c3cccc(F)c3)c(N3CCOCC3)c2c1,
11%,COc1ccc2ncc(S(=O)(=O)c3cc(C)cc(C)c3)c(N3CCOCC3)c2c1,
24%,Cc1ccc2ncc(S(=O)(=O)c3ccc(F)c(F)c3)c(N3CCOCC3)c2c1,
29%,COc1ccc2ncc(S(=O)(=O)c3ccc(Cl)c(Cl)c3)c(N3CCOCC3)c2c1,
15%,O=S(=O)(c1ccc(Cl)cc1)c1cnc2ccc(Cl)cc2c1N1CCOCC1,
84%,Cc1ccc(S(=O)(=O)c2cnc3ccc(Cl)cc3c2N2CCOCC2)cc1,
24%,O=S(=O)(c1cccc(Cl)c1)c1cnc2ccc(Cl)cc2c1N1CCOCC1,
-5%,COc1ccc(S(=O)(=O)c2cnc3ccc(F)cc3c2N2CCOCC2)cc1OC,
89%,Cc1ccc2ncc(S(=O)(=O)c3ccc(Cl)cc3)c(N3CCOCC3)c2c1,
58%,COc1ccc(S(=O)(=O)c2cnc3ccc(C)cc3c2N2CCOCC2)cc1Cl,
79%,COc1ccc2ncc(S(=O)(=O)c3cc(C)cc(C)c3)c(N3CCC(C)CC3)c2c1,
-3%,N#Cc1ccc(S(=O)(=O)c2cnc3ccc(F)cc3c2N2CCOCC2)cc1,
18%,Cc1ccc2ncc(S(=O)(=O)c3ccc(F)cc3)c(N3CCOCC3)c2c1,

inhibition [2],SMILES,further results
0%,O=S(=O)(c1cccc(F)c1)c1cnc2ccc(Cl)cc2c1N1CCOCC1,
32%,O=S(=O)(c1cccc(F)c1)c1cnc2cc(Cl)ccc2c1N1CCOCC1,
17%,O=S(=O)(c1cc(Cl)cc(Cl)c1)c1cnc2ccc(F)cc2c1N1CCOCC1,
47.8 to 48%,O=S(=O)(c1cc(F)cc(F)c1)c1cnc2cc(F)ccc2c1N1CCOCC1,
52%,O=S(=O)(c1cc(F)cc(F)c1)c1cnc2c(F)cccc2c1N1CCOCC1,
6.4%,NS(=O)(=O)N1CCN(c2c(S(=O)(=O)c3cc(F)cc(F)c3)cnc3cc(F)ccc23)CC1,
38%,Cc1ccc(S(=O)(=O)c2cnc3cc(Cl)ccc3c2N2CCOCC2)cc1F,
27%,COc1ccc2ncc(S(=O)(=O)c3ccc(F)cc3)c(N3CCC(C)CC3)c2c1,
70%,Cc1ccc2ncc(S(=O)(=O)c3cc(Cl)cc(Cl)c3)c(N3CCOCC3)c2c1,
7%,O=S(=O)(c1cc(F)cc(F)c1)c1cnc2ccc(Cl)cc2c1N1CCOCC1,
65%,COc1ccc2ncc(S(=O)(=O)c3ccccc3)c(N3CCOCC3)c2c1,
83%,COCC1CCN(c2c(S(=O)(=O)c3cc(F)cc(F)c3)cnc3cc(F)ccc23)CC1,
2%,COc1ccc2ncc(S(=O)(=O)c3ccc(C#N)cc3)c(N3CCOCC3)c2c1,
3%,COc1ccc2ncc(S(=O)(=O)c3cc(F)cc(F)c3)c(N3CCOCC3)c2c1,
51%,Cc1ccc(S(=O)(=O)c2cnc3cc(F)ccc3c2N2CCOCC2)cc1F,
26%,COc1ccc(S(=O)(=O)c2cnc3ccc(C)cc3c2N2CCOCC2)cc1,
1%,COc1ccc2ncc(S(=O)(=O)c3ccc(OC)c(OC)c3)c(N3CCOCC3)c2c1,
87%,COc1ccc2ncc(S(=O)(=O)c3cc(Cl)cc(Cl)c3)c(N3CCC(C)CC3)c2c1,
4%,COc1ccc(S(=O)(=O)c2cnc3cc(Cl)ccc3c2N2CCOCC2)cc1OC,
20%,N#Cc1cccc(S(=O)(=O)c2cnc3ccc(Cl)cc3c2N2CCOCC2)c1,
